Experiment [1] concerns the target Cruzipain (Trypanosoma cruzi) (UniProt P25779). Nature of the experiment: Inhibition of recombinant Trypanosoma cruzi cruzain using Z-Phe-Argaminomethylcoumarin as fluorogenic substrate preincubated at 100 uM for 10 mins before substrate addition by fluorimetry. An outline of the steps: (§1)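 Recombinant cruzain at 0.5 nM in 0.1 M sodium acetate pH 5.5 with 5 mM DTT and 0.01% Triton X-100. Compound pre-incubated with enzyme 10 min at a single screening concentration. […] Fluorescence followed 5 min at ex 340/em 440 nm. Activity relative to DMSO control; at least two independent experiments in triplicate.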

The test system of experiment [2] is Trypanosoma cruzi. Nature of the experiment: Antitrypanosomal activity against trypomastigote forms of Trypanosoma cruzi Y infected in LLC-MK2 cells assessed as reduction in viable parasites after 24 hrs by Neubauer chamber counting method. It counts as functional, organism-based. The conditions noted are these: LLC-MK2, 24 h. Summed up: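 Bloodstream trypomastigotes (Y strain) taken from supernatants of infected LLC-MK2 cells kept in RPMI-1640 with 10% FBS and gentamycin at 37 °C, 5% CO2. Plated at 4×10^5 cells/well with five concentrations of inhibitor in DMSO. Incubated 24 h at 37 °C, 5% CO2. Motile parasites counted in a Neubauer chamber. % inhibition taken against untreated cultures; IC50 from non-linear regression.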

The subject of experiment [3] is Trypanosoma cruzi. Description: Trypanocidal activity against epimastigote forms of Trypanosoma cruzi Y assessed as reduction in viable parasites after 11 days by Neubauer chamber counting method. The class given is functional, organism-based. The conditions noted are these: 264 h. Summed up: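 Y-strain epimastigotes grown at 26 °C in LIT medium with 10% FBS, hemin, R9 and gentamycin. Seeded at 10^6 cells/well and exposed in triplicate to 1.23, 3.70, 11.11, 33.33 and 100 µg/mL inhibitor in DMSO. Incubated 11 days at 26 °C. Viable parasites counted in a Neubauer chamber against untreated culture. IC50 from non-linear regression; experiment run in duplicate.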

A further experiment has as its target Cruzipain (Trypanosoma cruzi, UniProt P25779). Description: Inhibition of recombinant Trypanosoma cruzi cruzain using Z-Phe-Argaminomethylcoumarin as fluorogenic substrate preincubated for 10 mins before substrate addition by fluorimetry. An outline of the steps:
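IC50 against recombinant cruzain (0.5 nM) in 0.1 M sodium acetate pH 5.5, 5 mM DTT, 0.01% Triton X-100. At least seven inhibitor concentrations, each pre-incubated 10 min with enzyme. Z-FR-AMC at 2.5 µM, fluorescence ex 340/em 440 nm followed 5 min. Two independent experiments in triplicate, normalized to DMSO control.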

A further experiment has as its system HepG2. Nature of the experiment: Cytotoxicity against human HepG2 cells after 48 hrs by. It counts as cell-based. The conditions noted are these: HepG2, 48 h. Summed up:
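HepG2 cells in supplemented Eagle's MEM, 3000 cells/well, plated onto predispensed compounds. Incubated 48 h at 37 °C, 80% humidity, 5% CO2. Viability read by CellTiter-Glo luminescence.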

Experiment [4] addresses Cruzipain (Trypanosoma cruzi) (UniProt P25779). Nature of the experiment: Inhibition of recombinant Trypanosoma cruzi cruzain using Z-Phe-Argaminomethylcoumarin as fluorogenic substrate preincubated at 75 uM for 10 mins before substrate addition by fluorimetry. Summed up: as §1
The target is the same in experiment [5]. Description: Inhibition of recombinant Trypanosoma cruzi cruzain using Z-Phe-Argaminomethylcoumarin as fluorogenic substrate preincubated at 50 uM for 10 mins before substrate addition by fluorimetry. An outline of the steps:
as §1

Cruzipain (Trypanosoma cruzi), sequence (P25779 123-467 limits assumed): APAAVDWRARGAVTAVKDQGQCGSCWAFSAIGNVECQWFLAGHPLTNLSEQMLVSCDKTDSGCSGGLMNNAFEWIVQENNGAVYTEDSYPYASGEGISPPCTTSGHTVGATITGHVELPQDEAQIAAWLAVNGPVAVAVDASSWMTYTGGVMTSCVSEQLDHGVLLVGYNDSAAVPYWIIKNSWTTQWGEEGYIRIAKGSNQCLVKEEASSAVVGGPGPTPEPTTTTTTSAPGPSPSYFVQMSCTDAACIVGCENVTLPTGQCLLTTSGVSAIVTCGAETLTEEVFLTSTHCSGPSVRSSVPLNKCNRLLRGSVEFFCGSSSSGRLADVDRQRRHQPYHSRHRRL
Cruzipain, sequence (P25779 whole entry): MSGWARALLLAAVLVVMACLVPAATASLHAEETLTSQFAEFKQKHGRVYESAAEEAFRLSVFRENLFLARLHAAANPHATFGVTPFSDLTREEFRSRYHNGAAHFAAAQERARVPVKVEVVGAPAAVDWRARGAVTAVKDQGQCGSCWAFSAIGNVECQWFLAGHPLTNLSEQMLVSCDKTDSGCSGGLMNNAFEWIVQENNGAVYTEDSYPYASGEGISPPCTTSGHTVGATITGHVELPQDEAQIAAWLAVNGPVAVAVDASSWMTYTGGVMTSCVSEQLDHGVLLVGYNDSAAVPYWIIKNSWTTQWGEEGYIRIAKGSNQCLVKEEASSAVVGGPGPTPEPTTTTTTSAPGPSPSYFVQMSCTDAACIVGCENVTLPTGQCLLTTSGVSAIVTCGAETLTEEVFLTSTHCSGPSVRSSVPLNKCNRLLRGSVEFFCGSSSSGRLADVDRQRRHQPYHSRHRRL

In general, inhibition refers to the change of the read-out against control, counted positive when it falls. What is called IC50 is the midpoint of a concentration-inhibition curve. Turning to `C/C(=N\Nc1nc(-c2ccc(F)cc2)cs1)c1ccccn1`, the inhibition in experiment [1] was found to be 89%. Moreover, the IC50 in the experiment with Trypanosoma cruzi [2] worked out at 3.8 µM; in the experiment with Trypanosoma cruzi [3] it was 2.8 µM; on Cruzipain, 0.3 µM; with HepG2 it was 91.2 µM.

For the molecule `C(=N\Nc1nc(-c2ccc3ccccc3c2)cs1)/c1ccccn1`, the inhibition in experiment [1] was 3%. Further, the 50% inhibitory concentration (IC50) in the experiment on Trypanosoma cruzi [2] was 2.1 µM; in the experiment with Trypanosoma cruzi [3], 8.3 µM; with HepG2, 100 µM.

In the case of `C/C(=N\NC(N)=S)c1ccccn1`, the inhibition in experiment [1] amounted to 5%. The IC50 came to 2.8 µM in the experiment on Trypanosoma cruzi [2] and 4.5 µM in the experiment with Trypanosoma cruzi [3].

On to `C/C(=N\Nc1nc(-c2ccc(Cl)cc2Cl)cs1)c1ccccn1`, for which, in experiment [1], the inhibition was 81%. For the same molecule, the IC50 with Trypanosoma cruzi [2] came to 1.9 µM; in the experiment with Trypanosoma cruzi [3], 14.9 µM; at Cruzipain, 4.8 µM; in the experiment with HepG2, 100 µM.

Turning to `C/C(=N/Nc1nc(-c2ccc(Cl)cc2)cs1)c1ccccn1`, in experiment [1], the inhibition is -3%. Moreover, the IC50 in the experiment with Trypanosoma cruzi [2] worked out at 2.1 µM; with Trypanosoma cruzi [3], 2.5 µM; in the experiment with HepG2 it was 100 µM.

For the molecule `Clc1ccc(-c2csc(N/N=C/c3ccccn3)n2)cc1`, the IC50 in the experiment with Trypanosoma cruzi [2] was 3.8 µM; in the experiment with Trypanosoma cruzi [3], 3.8 µM; with HepG2 it was 100 µM. In addition, the inhibition in experiment [4] was -1%.

Take `O=[N+]([O-])c1cccc(-c2csc(N/N=C/c3ccccn3)n2)c1`: in experiment [1], the inhibition stood at 85%. Also, the IC50 with Trypanosoma cruzi [2] was found to be 74.2 µM; with Trypanosoma cruzi [3], 2.5 µM; on Cruzipain, 1.3 µM; in the experiment on HepG2, 100 µM.

As to `C/C(=N\Nc1nc(-c2ccc(C)cc2)cs1)c1ccccn1`, the inhibition in experiment [1] came to 90%. Also, the IC50 in the experiment on Trypanosoma cruzi [2] was determined as 1.7 µM; in the experiment on Trypanosoma cruzi [3] it was 2.5 µM; on Cruzipain, 0.4 µM; in the experiment on HepG2, 100 µM.

Consider `Clc1ccc(-c2csc(N/N=C/c3ccccn3)n2)c(Cl)c1`, for which the IC50 stood at 1.2 µM with Trypanosoma cruzi [2], 4.8 µM in the experiment on Trypanosoma cruzi [3] and 100 µM in the experiment on HepG2. The inhibition in experiment [4] was found to be 0%.

Take `Brc1ccc(-c2csc(N/N=C/c3ccccn3)n2)cc1`: the inhibition in experiment [1] was 86%. Besides, the IC50 turned out to be 2.2 µM with Trypanosoma cruzi [2], 2.2 µM in the experiment with Trypanosoma cruzi [3], 9.5 µM on Cruzipain and 100 µM in the experiment on HepG2.

For `COc1ccc(-c2csc(N/N=C/c3ccccn3)n2)cc1`, the IC50 turned out to be 4.8 µM in the experiment on Trypanosoma cruzi [2], 5.6 µM in the experiment on Trypanosoma cruzi [3] and 100 µM with HepG2. For the same molecule, the inhibition in experiment [4] turned out to be 20%.

Consider `O=[N+]([O-])c1ccc(-c2csc(N/N=C/c3ccccn3)n2)cc1`, for which the inhibition in experiment [1] was determined as 12%. Further, the values for the IC50 in the experiment on Trypanosoma cruzi [2], with Trypanosoma cruzi [3] and in the experiment on HepG2 were 153 µM, 4.4 µM and 100 µM, respectively.

With `C/C(=N\Nc1nc(-c2ccccc2)cs1)c1ccccn1`, the inhibition in experiment [1] is 93%. For the same molecule, the IC50 in the experiment with Trypanosoma cruzi [2] turned out to be 1.1 µM; in the experiment on Trypanosoma cruzi [3], 2.7 µM; on Cruzipain, 1.3 µM; in the experiment on HepG2, 91.2 µM.

For the molecule `Cc1sc(N/N=C/c2ccccn2)nc1-c1ccc(Br)cc1`, the inhibition in experiment [1] turned out to be 10%. In addition, the IC50 is 2.6 µM in the experiment with Trypanosoma cruzi [2], 18.3 µM in the experiment with Trypanosoma cruzi [3] and 100 µM in the experiment on HepG2.

On to `Fc1ccc(-c2csc(N/N=C/c3ccccn3)n2)cc1`, for which the IC50 in the experiment with Trypanosoma cruzi [2] is 72.7 µM; with Trypanosoma cruzi [3], 3.5 µM; in the experiment with HepG2 it was 18.2 µM. Besides, in experiment [5], the inhibition turned out to be 22%.

With `C/C(=N\Nc1nc(-c2ccc([N+](=O)[O-])cc2)cs1)c1ccccn1`, the IC50 in the experiment on Trypanosoma cruzi [2] amounted to 36.7 µM; in the experiment with Trypanosoma cruzi [3] it was 5.2 µM; in the experiment with HepG2, 100 µM. In addition, the inhibition in experiment [4] was 11%.

Regarding `C/C(=N\Nc1nc(-c2ccc(Cl)c(Cl)c2)cs1)c1ccccn1`, the inhibition in experiment [1] stood at 89%. In addition, the IC50 in the experiment on Trypanosoma cruzi [2] was found to be 3.1 µM; in the experiment on Trypanosoma cruzi [3], 5 µM; at Cruzipain it was 0.4 µM; in the experiment with HepG2, 100 µM.

`N/C(S)=N/N=C/c1ccccn1`: in experiment [1], the inhibition came to 1%. In addition, the IC50 in the experiment with Trypanosoma cruzi [2] is 17.3 µM; in the experiment with Trypanosoma cruzi [3] it was 120 µM.

As for `Cc1ccc(-c2csc(N/N=C/c3ccccn3)n2)cc1`, the inhibition in experiment [1] was determined as 23%. In addition, the IC50 amounted to 16.8 µM in the experiment with Trypanosoma cruzi [2], 3.8 µM in the experiment on Trypanosoma cruzi [3] and 100 µM in the experiment on HepG2.

Turning to `C/C(=N\Nc1nc(-c2ccc(Br)cc2)c(C)s1)c1ccccn1`, in experiment [1], the inhibition turned out to be 27%. Moreover, the IC50 in the experiment on Trypanosoma cruzi [2] worked out at 2.3 µM; in the experiment with Trypanosoma cruzi [3], 2.3 µM; with HepG2 it was 85.1 µM.

As to `C/C(=N\Nc1nc(-c2ccc3ccccc3c2)cs1)c1ccccn1`, the inhibition in experiment [1] came to 94%. The IC50 was found to be 2 µM in the experiment with Trypanosoma cruzi [2], 4.1 µM in the experiment with Trypanosoma cruzi [3], 0.01 µM on Cruzipain and 100 µM in the experiment on HepG2.

`Clc1ccc(-c2csc(N/N=C/c3ccccn3)n2)cc1Cl`: the inhibition in experiment [1] stood at 21%. Moreover, the IC50 in the experiment with Trypanosoma cruzi [2] came to 1.2 µM; with Trypanosoma cruzi [3], 4 µM; in the experiment on HepG2, 100 µM.

Turning to `C/C(=N\Nc1nc(-c2cccc([N+](=O)[O-])c2)cs1)c1ccccn1`, the IC50 in the experiment on Trypanosoma cruzi [2] was found to be 3.9 µM; with Trypanosoma cruzi [3], 2.4 µM; in the experiment with HepG2 it was 100 µM. In addition, the inhibition in experiment [4] worked out at 10%.

For the molecule `C/C(=N\Nc1nc(-c2ccc(Br)cc2)cs1)c1ccccn1`, the inhibition in experiment [1] is -8%. The IC50 in the experiment on Trypanosoma cruzi [2] was found to be 2.1 µM; in the experiment with Trypanosoma cruzi [3], 2.1 µM; in the experiment with HepG2, 100 µM.

Consider `COc1ccc(-c2csc(N/N=C(\C)c3ccccn3)n2)cc1`, for which the inhibition in experiment [1] amounted to 95%. Further, the IC50 in the experiment with Trypanosoma cruzi [2] came out at 2.1 µM; in the experiment with Trypanosoma cruzi [3], 14.7 µM; at Cruzipain, 0.04 µM; with HepG2, 100 µM.

As for `C(=N\Nc1nc(-c2ccccc2)cs1)/c1ccccn1`, the results for the IC50 with Trypanosoma cruzi [2], with Trypanosoma cruzi [3] and in the experiment on HepG2 were 5.4 µM, 8.3 µM and 100 µM, respectively. Besides, the inhibition in experiment [4] was 9%.
